Experimental data from publication PMC6601336 (ACS chemical biology, 2019).
Numbering of substitutions follows the chain as printed.

How the values were obtained:
[1] = target: T1, LasR T75V/Y93F/A127W (Pseudomonas aeruginosa, UniProt P25084, A127W/T75V/Y93F); experiment: E. coli lasB-lux reporter assay, LasR T75V/Y93F/A127W; format: cell-based; conditions: read-out: EC50 in the plasB-lux assay; LasR T75V/Y93F/A127W; NR = non-responsive
T1 sequence (P25084 1-239 T75V/Y93F/A127W): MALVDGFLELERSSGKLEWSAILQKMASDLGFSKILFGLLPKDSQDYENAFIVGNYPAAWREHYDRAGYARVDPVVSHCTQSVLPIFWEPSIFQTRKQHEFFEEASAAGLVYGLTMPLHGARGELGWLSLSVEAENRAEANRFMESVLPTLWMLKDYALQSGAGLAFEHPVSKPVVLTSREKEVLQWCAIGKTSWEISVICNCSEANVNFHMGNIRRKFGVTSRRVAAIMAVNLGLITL

[2] = target: T2, LasR Y93F/A127W (Pseudomonas aeruginosa, UniProt P25084, A127W/Y93F); experiment: E. coli lasB-lux reporter assay, LasR Y93F/A127W; format: cell-based; conditions: read-out: EC50 in the plasB-lux assay; LasR Y93F/A127W; NR = non-responsive
T2 sequence (P25084 1-239 Y93F/A127W): T1 sequence (P25084 1-239 T75V/Y93F/A127W) with V75T

[3] = test system: luciferase; experiment: Off-target inhibition of luciferase in the E. coli lasB-lux reporter strain; format: cell-based; conditions: high concentrations (>10 μM)
[4] = target: T3, WT LasR LBD (Pseudomonas aeruginosa, UniProt P25084); experiment: Protein solubility assay, WT LasR LBD produced in E. coli; format: cell-based; conditions: induction at 25°C; 10 μM compound
T3 sequence (P25084 1-173 limits assumed): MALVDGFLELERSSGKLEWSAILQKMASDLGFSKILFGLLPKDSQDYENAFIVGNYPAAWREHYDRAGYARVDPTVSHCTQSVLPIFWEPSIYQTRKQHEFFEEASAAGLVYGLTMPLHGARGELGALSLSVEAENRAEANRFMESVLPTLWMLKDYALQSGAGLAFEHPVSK
Summary of the method: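 E. coli BL21(DE3) with plasmid-borne 6xHis-WT LasR LBD were grown overnight, diluted 1:500 in LB with ampicillin and grown to OD600 0.5. Cells were induced with 1 mM IPTG plus test compound at 10 μM final, then shaken 4 h at 25°C or 37°C. Whole-cell lysate and soluble fractions were compared by band intensity. Fraction soluble = soluble band / whole-cell lysate band.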

[5] = test system: pyocyanin production; conditions: cited from earlier work
[6] = target: T4, LasR Y93F (Pseudomonas aeruginosa, UniProt P25084, Y93F); experiment: E. coli lasB-lux reporter assay, LasR Y93F; format: cell-based; conditions: read-out: EC50 in the plasB-lux assay; LasR Y93F; NR = non-responsive
T4 sequence (P25084 1-239 Y93F): T1 sequence (P25084 1-239 T75V/Y93F/A127W) with V75T, W127A

[7] = target: T5, LasR T75V/Y93F (Pseudomonas aeruginosa, UniProt P25084, T75V/Y93F); experiment: E. coli lasB-lux reporter assay, LasR T75V/Y93F; format: cell-based; conditions: read-out: EC50 in the plasB-lux assay; LasR T75V/Y93F
T5 sequence (P25084 1-239 T75V/Y93F): T1 sequence (P25084 1-239 T75V/Y93F/A127W) with W127A

[8] = target: T6, LasR T75V (Pseudomonas aeruginosa, UniProt P25084, T75V); experiment: E. coli lasB-lux reporter assay, LasR T75V; format: cell-based; conditions: read-out: EC50 in the plasB-lux assay; LasR T75V; NR = non-responsive
T6 sequence (P25084 1-239 T75V): T1 sequence (P25084 1-239 T75V/Y93F/A127W) with F93Y, W127A

[9] = target: T7, LasR A127W (Pseudomonas aeruginosa, UniProt P25084, A127W); experiment: E. coli lasB-lux reporter assay, LasR A127W; format: cell-based; conditions: read-out: EC50 in the plasB-lux assay, NR = non-responsive
T7 sequence (P25084 1-239 A127W): T1 sequence (P25084 1-239 T75V/Y93F/A127W) with V75T, F93Y

[10] = test system: LasR; conditions: cited from earlier work

Q: For “meta-bromo-thiolactone [mBTL, reference compound]”, which EC50 [1] is on record?
A: 10 nM

Q: And the EC50 [2]?
A: 9 nM

Q: And the “off-target inhibition of luciferase” value [3]?
A: caused off-target inhibition of luciferase

Q: And the “soluble WT LasR LBD” value [4]?
A: yielded soluble WT LasR LBD

Q: And the effect on pyocyanin [5]?
A: inhibiting pyocyanin

Q: And the EC50 [6]?
A: 10 nM

Q: And the EC50 [7]?
A: 10 nM

Q: And the EC50 [8]?
A: 6 nM

Q: And the EC50 [9]?
A: 60 nM

Q: What about the “activity on LasR” value [10] of the same substance?
A: is a LasR agonist
